SUMO1-SIM PPI: modulators of SUMO1 protein-protein interactions, primary screen, biochemical, uHTS; Small ubiquitin-related modifier 1 (Homo sapiens), P63165; SUMO1 binding to a labelled peptide, TR-FRET, 1 h; inhibition, % at 20 µM; hit rate 0.33% among 360,000; AID 602429, 2012; in the data active means inhibition above about 37%
Target sequence (P63165 whole entry, looked up): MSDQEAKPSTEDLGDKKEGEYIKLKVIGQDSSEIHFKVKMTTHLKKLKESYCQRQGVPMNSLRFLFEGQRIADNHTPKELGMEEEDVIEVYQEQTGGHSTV
DNMT1 inh: human DNMT1 methyltransferase inhibitors, primary screen, biochemical, molecular beacon, fluorescence, HinP1I cleavage, uHTS; inhibition (reported as % activation of signal), % at 10 µM; hit rate 0.83% among 360,000; AID 588458, 2011; in the data active means inhibition above about 50%
Scp-1 inhibitor: Scp-1 phosphatase inhibitors, primary screen, biochemical, colorimetric, uHTS | Carboxy-terminal domain RNA polymerase II polypeptide A small phosphatase 1 (Homo … | Recombinant Scp1, phosphopeptide, malachite green phosphate absorbance | inhibition, % at 20 µM | hit rate 0.88% among 340,000 | AID 493091, 2011;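 active means inhibition above about 50% at 20 µM, limit read from the data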;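 further: plate controls were DMSO wells with enzyme for no effect and wells lacking enzyme for full effect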
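Material – SCP-1 phosphatase catalytic domain, residues 76-261 · Buffer or medium – Acidic Tris acetate buffer with magnesium and detergent · Also added – Phospho 17-mer peptide substrate · Compound – single 20 µM dose, 1% DMSO · Times – 45 min room-temperature reaction, 5 min colour, 30 min stabiliser · Technique – Phosphate-binding colour reagent, absorbance read at 630 nm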
LMPTP block: LMPTP phosphatase inhibitors, primary screen, biochemical, fluorescence intensity, uHTS. hit rate 0.22% among 360,000. recombinant LMPTP-A, OMFP fluorogenic substrate. inhibition, % at 20 µM;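 active means compounds that cut the enzyme signal by at least half of the control window in the single-dose screen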;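 further: plate controls were DMSO wells with enzyme plus substrate for no effect and substrate without enzyme for full effect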
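material = LMPTP-A | quantity = 0.625 nM enzyme | reagent = OMFP substrate, 400 µM final | buffer or medium = Bis-Tris pH 6.0, DTT, detergent | detection = endpoint fluorescence intensity from OMFP dephosphorylation | dosing = single 20 µM dose | read-out basis = % inhibition relative to no-enzyme and uninhibited control wells | control set = no-enzyme and uninhibited controls | timing = 50 min at room temperature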
STEP inh: STEP phosphatase inhibitors, primary screen, biochemical, fluorescence intensity, uHTS; hit rate 0.25% among 360,000; inhibition, % at 20 µM; Tyrosine-protein phosphatase non-receptor type 5 (Homo sapiens), P54829; recombinant STEP, OMFP fluorogenic substrate;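 active means inhibition at 20 µM, scaled per plate between control wells, above about 37%, limit read from the data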;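 further: 0% = DMSO with enzyme and substrate and 100% = substrate only without enzyme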
Target sequence (P54829 whole entry, looked up): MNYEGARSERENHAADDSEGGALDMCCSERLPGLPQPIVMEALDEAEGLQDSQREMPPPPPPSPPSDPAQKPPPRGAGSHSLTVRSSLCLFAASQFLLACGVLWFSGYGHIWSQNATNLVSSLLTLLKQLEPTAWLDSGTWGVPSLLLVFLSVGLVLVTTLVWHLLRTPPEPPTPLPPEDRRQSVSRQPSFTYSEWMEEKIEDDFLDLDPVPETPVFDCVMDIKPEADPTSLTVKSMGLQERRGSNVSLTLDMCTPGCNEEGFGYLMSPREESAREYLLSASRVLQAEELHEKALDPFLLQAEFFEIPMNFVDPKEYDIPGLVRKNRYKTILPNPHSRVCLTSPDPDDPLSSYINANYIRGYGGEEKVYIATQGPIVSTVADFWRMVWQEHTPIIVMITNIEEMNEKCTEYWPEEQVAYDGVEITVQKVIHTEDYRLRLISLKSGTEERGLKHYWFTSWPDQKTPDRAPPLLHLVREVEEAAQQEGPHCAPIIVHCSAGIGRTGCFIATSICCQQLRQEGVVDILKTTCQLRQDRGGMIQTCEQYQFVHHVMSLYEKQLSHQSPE
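System: STEP (striatal-enriched tyrosine phosphatase) enzyme, cell-free; medium: Bis-Tris pH 6.0 buffer with DTT, detergent; dosing: 20 µM, 1% DMSO; times: reaction 20 min, ambient temperature; detection: fluorescence, 480/540 nm; read-out basis: normalized % inhibition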
SUMO HTRF inh: inhibitors of in vitro SUMOylation cascade, primary screen, biochemical, HTRF, uHTS; HTRF SUMOylation assay, SAE1/SAE2 + UBC9; inhibition, % at 35 µM; hit rate 0.36% among 290,000; AID 2006, 2009; in the data active means inhibition above about 50%, passing the limit was not always enough
Beacon interf DR: spectral interference with molecular beacon fluorescence, dose response, artefact control for DNMT1 inhibitor project, biochemical, fluorescent molecular beacon; shares compounds with DNMT1 inh; spectral interference counter-screen; IC50, µM; 200 tested, under 10 active; AID 602382, 2012; call rule not given here
DNMT1 confirm: DNMT1 methyltransferase inhibitor retest, confirmation, biochemical, molecular beacon, fluorescence, single concentration; shares compounds with DNMT1 inh; DNMT1 molecular beacon HinP1I cleavage; inhibition, % at 10 µM; hit rate 8% among 2,300; AID 602385, 2012;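 active means average inhibition of at least 30% in the single-concentration confirmation test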
DNMT1 interf: shows spectral interference in the DNMT1 beacon assay; shares compounds with DNMT1 inh; DNMT1 molecular beacon spectral interference counterscreen, fluorescence 485/520; activation (fluorescence interference), % at 10 µM; hit rate 1% among 2,300;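 active means activation of at least 30% at 10 µM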;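 further: DNMT1 catalytic domain with a HinP1I cleavage step and a FAM/dabcyl DNA beacon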
The depositor's hits bear a star; . = not tested or not shown. The list is not random: actives were taken first. Their share in the collection is about 1.9%.

SMILES | SUMO1-SIM PPI | DNMT1 inh | Scp-1 inhibitor | LMPTP block | STEP inh | SUMO HTRF inh | DNMT1 confirm | DNMT1 interf | others
CCC(=O)Nc1ccc(C(=O)NNC(=O)C2CCCCC2)cc1 | -6 | 1 | -9 | 1 | -1 | 3 | . | .
CC(C)c1ccccc1NC(=O)COC(=O)CCN1C(=O)/C(=C\C=C\c2ccccc2)SC1=S | -2 | -3 | -7 | 4 | 3 | 29 | . | .
O=C(CSc1nc2scc(-c3ccco3)c2c(=O)n1-c1ccccc1)NCC1CCCO1 (stereo not drawn) | 11 | 93* | -5 | 25 | 11 | 24 | 0 | -3
COC(=O)c1ccc(-c2nc3cc(Cl)c(N)cc3s2)cc1 | 1 | 56* | -4 | -1 | -2 | 13 | 1 | 7
COc1ccccc1-c1nnc2sc(-c3ccc(N(C)C)cc3)nn12 | -10 | -4 | -3 | 0 | 3 | 8 | . | .
Nc1ncc(S(=O)(=O)c2ccc([N+](=O)[O-])cc2)s1 | -32 | 0 | 1 | -1 | 2 | . | . | .
CCCOc1ccc(N2C(=O)CC(N3CCC(c4nc5ccccc5o4)CC3)C2=O)cc1 (stereo not drawn) | . | . | . | . | . | 11 | . | .
Cc1cccc(C)c1N1C(=O)c2ccccc2NC(=O)C1C(=O)NCC(C)C (stereo not drawn) | 0 | . | . | -1 | . | . | . | .
N#Cc1c(NCCN)nc(NCc2ccccc2)c2c1CCN(Cc1ccccc1)C2 | 0 | 77* | 22 | 27 | 2 | 30 | 3 | -2
Cc1cc(C(F)(F)F)c(C#N)c(SCC(=O)Nc2nc3ccccc3s2)n1 | -1 | 83* | -7 | -1 | -4 | 3 | 23 | 11
CCOCCn1c(=O)c2c(nc3n2CCCN3CCc2ccccc2)n(C)c1=O | 16 | 1 | 8 | -1 | -1 | -6 | . | .
Cc1nn(-c2cccc(Cl)c2)c2nc(-c3ccco3)cc(C(=O)O)c12 | 40* | 71* | 14 | 0 | -1 | 41 | 3 | 2
Cc1ccc(C)c(NC(=S)Nc2cccc3cnccc23)c1 | 25 | 4 | -6 | 6 | 11 | 99 | . | .
COc1ccc(/C=C2/C(=O)N(c3nc4ccccc4s3)N=C2CSc2ccc(Cl)cc2)cc1 | 26 | 65* | 8 | 22 | 4 | -3 | 54* | -4 | Beacon interf DR=>99
COc1ccc(OC)c(S(=O)(=O)Nc2cc(OC)c(Cl)cc2OC)c1 | 3 | 69* | -5 | 0 | 2 | 11 | 4 | 6
CCN(CC)S(=O)(=O)c1cccc(C(=O)N[C@H](C(=O)NC2=NCCS2)C(C)C)c1 | 0 | 66* | -10 | -2 | -4 | . | -1 | 2
COC(=O)c1sc(NC(=S)NC(=O)c2cccc(C)c2)nc1C | -1 | -2 | 0 | 0 | 1 | -6 | . | .
Cc1cc(C)c2c(N)c3cccc(C)c3nc2n1 | -2 | 73* | -10 | 13 | -11 | 14 | 40* | -3 | Beacon interf DR=>99
CC(C)(C)c1ccc(/C=N/NC(=O)C2CCCC2)cc1 | -7 | 77* | -2 | 2 | -2 | -4 | 1 | 2
O=C1N(Cc2cccc(Cl)c2)C[C@@H]2C[C@@H](c3cccn3-c3cccnc3)N3CCC[C@@]123 | 2 | 78* | 0 | 2 | 5 | -7 | 2 | 2
COc1ccc(NC(=O)CCn2c(=S)[nH]c3ccccc3c2=O)cc1Cl | 13 | 54* | . | 49* | 23 | . | 3 | 6
O=C(CN1C(=O)/C(=C/c2ccc(Cl)cc2)SC1=S)NC1C=CS(=O)(=O)C1 (stereo not drawn) | -13 | 65* | 5 | 7 | 1 | 20 | 6 | 2
Cc1cc(SCc2ccc([N+](=O)[O-])cc2)nc(=O)[nH]1 | -17 | 52* | 30 | 8 | 2 | . | 2 | -1
Cc1cc(C(=O)O)c(C)n1-c1ccccc1 | 3 | -2 | -5 | 1 | 4 | -1 | . | .
Cc1ccc2c(nc3s/c(=C/c4cccs4)c(=O)n32)c1C | -2 | 33 | 22 | 2 | 2 | 16 | . | .
SMILES | SUMO1-SIM PPI | DNMT1 inh | Scp-1 inhibitor | LMPTP block | STEP inh | SUMO HTRF inh | DNMT1 confirm | DNMT1 interf | others
Cc1cccc(-c2n[nH]c(=S)n2/N=C/C=C/c2ccco2)c1 | 8 | 66* | -23 | 16 | 4 | . | 2 | 4
C/C(=N\OCc1ccccc1)c1c(O)cc(C(C)C)n(-c2ccccc2)c1=O | 3 | 0 | -5 | 0 | 1 | -1 | . | .
CCOC(=O)c1c(NC(=O)CSc2nnc(C)o2)sc(C)c1C | 1 | 59* | -4 | -1 | 4 | 6 | 3 | 1
N#C/C(=C\c1c(N2CCC(C(N)=O)CC2)nc2ccccn2c1=O)C(=O)NCc1ccco1 | -6 | 64* | -4 | -1 | 0 | 32 | 6 | 3
CC(=O)Nc1ccc(S(=O)(=O)N(C)CC(=O)N2CCN(C(=O)c3ccco3)CC2)cc1 | -4 | 2 | -12 | -3 | -2 | . | . | .
CCOc1cc(/C=C2/NC(=S)NC2=O)ccc1OCc1ccc([N+](=O)[O-])cc1 | -6 | 52* | 0 | 21 | 8 | 15 | 3 | 9
COC(=O)c1sccc1NC(=O)Cc1ccc(OC)cc1 | 1 | 92* | -7 | 1 | 2 | -8 | 4 | 13
COc1ccc(N2Cc3cccc(C(=O)NC(C)CCc4ccco4)c3C2=O)cc1 (stereo not drawn) | 5 | 77* | 79* | 12 | 2 | 40 | 3 | 1

From PubChem BioAssay
